Activity calls are given as the source filed them. No cut-off for these calls is given here.
tested on: MDA-MB-435; assay: Cytotoxicity against human MDA-MB-435 cells; type: functional, cell-based
Outline: (§1)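 MDA-MB-435 cells seeded at 5×10³ per well and allowed 4 h at 37 °C under 5% CO₂. They were then exposed to the agent alone or combined with camptothecin, with DMSO as vehicle control, for 48 h. MTS was developed 4 h and read at 490 nm with medium-only background subtracted. Percent was calculated relative to DMSO-treated cells.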

With `O=c1[nH]c2ccc(Cl)cc2c(N[C@@H]2CN3CCC2CC3)c1-c1nc2ccccc2[nH]1` the EC50 was 80 nM.

target: T1, Serine/threonine-protein kinase Chk1 (Homo sapiens, UniProt O14757); assay: Inhibition of CHK1
T1 sequence (O14757 whole entry): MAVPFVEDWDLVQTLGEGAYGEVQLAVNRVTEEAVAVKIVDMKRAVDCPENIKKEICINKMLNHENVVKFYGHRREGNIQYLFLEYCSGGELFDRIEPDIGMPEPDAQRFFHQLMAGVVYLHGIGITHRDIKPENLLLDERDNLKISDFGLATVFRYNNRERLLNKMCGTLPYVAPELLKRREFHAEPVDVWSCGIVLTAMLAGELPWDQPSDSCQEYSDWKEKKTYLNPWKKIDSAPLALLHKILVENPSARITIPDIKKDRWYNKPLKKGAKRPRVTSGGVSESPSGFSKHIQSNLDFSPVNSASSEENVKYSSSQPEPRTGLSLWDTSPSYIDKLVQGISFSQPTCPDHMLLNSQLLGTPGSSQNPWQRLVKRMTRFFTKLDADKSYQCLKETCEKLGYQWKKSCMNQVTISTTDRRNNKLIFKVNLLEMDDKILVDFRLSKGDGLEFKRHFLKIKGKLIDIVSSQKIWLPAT

First: O=c1[nH]c2ccccc2c(N[C@H]2CN3CCC2CC3)c1-c1nc2ccccc2[nH]1
Second: O=c1[nH]c2ccccc2c(N[C@@H]2CN3CCC2CC3)c1-c1nc2ccccc2[nH]1
The IC50 of the first is 63-fold higher: 482 nM for the first, 7.6 nM for the second.

First: O=c1[nH]c2ccccc2c(O)c1-c1nc2ccccc2[nH]1
Second: Nc1c(-c2nc3ccccc3[nH]2)c(=O)[nH]c2ccccc12
The IC50 of the first is 4-fold higher: 2950 nM for the first, 731 nM for the second.

Going from `O=c1[nH]c2ccc(Cl)c(Cl)c2c(N[C@@H]2CN3CCC2CC3)c1-c1nc2ccccc2[nH]1` to `Cc1cccc2c(N[C@@H]3CN4CCC3CC4)c(-c3nc4ccccc4[nH]3)c(O)nc12`, the IC50 rises from 21.7 nM to 138 nM (6.4-fold).

Going from `Oc1nc2ccc(Cl)cc2c(NC2CCCNC2)c1-c1nc2ccccc2[nH]1` (stereo unspecified) to `Oc1nc2ccc(Cl)cc2c(N[C@H]2CCNC2)c1-c1nc2ccccc2[nH]1`, the IC50 falls from 1.04 nM to 0.5 nM (2.1-fold).

First: Cc1ccc2nc(O)c(-c3nc4ccccc4[nH]3)c(NC3CCNCC3)c2c1
Second: Cc1ccc2nc(O)c(-c3nc4ccccc4[nH]3)c(N[C@@H]3CN4CCC3CC4)c2c1
The IC50 of the first is 9.4-fold higher: 3.3 nM for the first, 0.35 nM for the second. The second is the more potent here.

Going from `CCN(CC)c1c(-c2nc3ccccc3[nH]2)c(=O)[nH]c2ccccc12` to `Cc1ccc2[nH]c(=O)c(-c3nc4ccccc4[nH]3)c(NC3CCCNC3)c2c1` (stereo unspecified), the IC50 falls from greater than 30000 nM to 1.4 nM.

First: O=c1[nH]c2ccc(Cl)cc2c(N[C@@H]2CCNC2)c1-c1nc2ccccc2[nH]1
Second: O=c1[nH]c2ccc(Cl)cc2c(NC2CCNCC2)c1-c1nc2ccccc2[nH]1
The IC50 of the first is 2.2-fold higher: 7.2 nM for the first, 3.3 nM for the second. The second is the more potent here.

tested on: MDA-MB-435; assay: Cytotoxicity against human MDA-MB-435 cells in presence of camptothecin; type: functional, cell-based; outline: as §1

For `O=c1[nH]c2ccc(Cl)cc2c(N[C@@H]2CN3CCC2CC3)c1-c1nc2ccccc2[nH]1`, the Activity was “Active”.
